Test results: ChEMBL document CHEMBL3414449, “DUPA conjugation of a cytotoxic indenoisoquinoline topoisomerase I inhibitor for selective prostate cancer cell targeting” (J Med Chem, 2015)
Active and inactive are the calls of the source. The calls are words filed in the database; no cut-off is given here.

What was measured:
CWR22R [1] = assay: Cytotoxicity against human 22Rv1 cells after 2 hrs by [3H]thymidine incorporation assay; type: functional, cell-based
Outline: (§1)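 22RV1 cells seeded at 50 000/well and grown to monolayer over 24–48 h. Drug pulse in fresh medium at 37 °C for 2 h or 24 h, then washed and chased 66 h. Labelled with 3H-thymidine (1 mCi/mL) for 4 h, TCA-precipitated, NaOH-solubilized and scintillation counted. IC50 from % incorporation vs log concentration.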

CWR22R [2] = assay: Cytotoxicity against human 22Rv1 cells after 24 hrs by [3H]thymidine incorporation assay; type: functional, cell-based; outline: as §1
CWR22R [3] = assay: Antitumor activity against human 22Rv1 cells xenografted in nu/nu mouse assessed as regression of tumor growth at 2 umol/kg, ip administered as single dose on alternative days, 3 days/week for 3 weeks; type: functional, organism-based
Outline: (§2)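 Male nu/nu mice, 5–6 weeks old, given 2 × 10^6 22RV1 cells in 20% HC Matrigel in the right shoulder. Dosing began at tumor ~100 mm3, 5 mice/group, ip in sterile saline (100 μL). Tumors measured by caliper every 2–3 days, volume = 0.5 × L × W2. Body weight recorded at each dosing. Live mice counted per dose. Untreated controls got saline.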

CWR22R [4] = assay: Antitumor activity against human 22Rv1 cells xenografted in nu/nu mouse assessed as regression of tumor growth at 2 umol/kg, ip administered as single dose on alternative days, 3 days/week for 3 weeks co-administered with 100 fold excess dose of DUPA-Aoc-Phe-Phe-Dap-Asp-Cys reagent; type: functional, organism-based; outline: as §2
Mus musculus [5] = assay: Toxicity in human 22Rv1 cells xenografted nu/nu mouse at 2 umol/kg, ip administered as single dose on alternative days, 3 days/week for 3 weeks; type: organism-based, CWR22R; conditions: in vivo; outline: as §2
Mus musculus [6] = assay: Toxicity in human 22Rv1 cells xenografted nu/nu mouse assessed as induction of mouse death at 2 umol/kg, ip administered as single dose on alternative days, 3 days/week for 3 weeks; type: organism-based, CWR22R; conditions: in vivo; outline: as §2
Mus musculus [7] = assay: Toxicity in human 22Rv1 cells xenografted nu/nu mouse assessed as effect on body weight at 2 umol/kg, ip administered as single dose on alternative days, 3 days/week for 3 weeks; type: organism-based, CWR22R; conditions: in vivo; outline: as §2
CWR22R [8] = assay: Antitumor activity against human 22Rv1 cells xenografted in nu/nu mouse assessed as reduction in tumor mass at 2 umol/kg, ip administered as single dose on alternative days, 3 days/week for 3 weeks by hematoxylin and eosin staining; type: functional, organism-based
[9] = target: Glutamate carboxypeptidase 2 (Homo sapiens, UniProt Q04609); assay: Inhibition of PSMA (unknown origin)
Chain of Glutamate carboxypeptidase 2 (Q04609 whole entry): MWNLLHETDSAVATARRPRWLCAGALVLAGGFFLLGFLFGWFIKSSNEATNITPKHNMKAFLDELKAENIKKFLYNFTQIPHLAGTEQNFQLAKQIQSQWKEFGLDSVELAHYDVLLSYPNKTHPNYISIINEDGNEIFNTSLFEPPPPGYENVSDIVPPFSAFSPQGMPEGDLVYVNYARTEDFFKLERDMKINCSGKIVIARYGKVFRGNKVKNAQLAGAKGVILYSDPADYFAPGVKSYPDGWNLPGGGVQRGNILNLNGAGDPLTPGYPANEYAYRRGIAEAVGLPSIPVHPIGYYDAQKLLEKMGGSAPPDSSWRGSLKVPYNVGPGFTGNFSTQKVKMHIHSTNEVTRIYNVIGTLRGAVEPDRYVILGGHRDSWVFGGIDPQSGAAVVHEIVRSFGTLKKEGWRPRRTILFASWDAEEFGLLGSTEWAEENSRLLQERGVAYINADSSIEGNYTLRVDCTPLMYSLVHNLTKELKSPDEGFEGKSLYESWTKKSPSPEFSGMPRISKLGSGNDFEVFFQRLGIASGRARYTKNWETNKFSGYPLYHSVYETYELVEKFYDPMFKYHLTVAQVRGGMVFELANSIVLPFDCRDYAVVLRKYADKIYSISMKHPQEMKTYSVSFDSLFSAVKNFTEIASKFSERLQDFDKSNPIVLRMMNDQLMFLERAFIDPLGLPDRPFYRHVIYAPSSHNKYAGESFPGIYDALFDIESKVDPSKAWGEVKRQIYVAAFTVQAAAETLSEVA

Row | IC50 [9] [nM] | SMILES | IC50 (CWR22R [1]; cwr22r) | IC50 (CWR22R [2]) [nM] | Activity (CWR22R [3]) | Activity (CWR22R [4]) | Activity (Mus musculus [5]) | Activity (Mus musculus [6]) | Activity (Mus musculus [7]) | Activity (CWR22R [8]) | IC50 (CWR22R [1]; Homo sapiens, 22Rv1, read-out: IC50) [nM]
1 | – | COc1cc2c3c(n(CCCN4CCOCC4)c(=O)c2cc1OC)-c1cc(OC)c(OC(=O)OCCSSC[C@H](NC(=O)[C@H](CC(=O)O)NC(=O)[C@@H](N)CNC(=O)[C@H](Cc2ccccc2)NC(=O)[C@H](Cc2ccccc2)NC(=O)CCCCCCCNC(=O)CC[C@H](NC(=O)N[C@@H](CCC(=O)O)C(=O)O)C(=O)O)C(=O)O)cc1C3=O | Not Active | 11.4 | Active | inactive | Non-toxic | Non-toxic | Non-toxic | Active | –
2 | 47 | O=C(O)CC[C@H](NC(=O)N[C@@H](CCC(=O)O)C(=O)O)C(=O)O | – | – | – | – | – | – | – | – | –
3 | – | COc1cc2c(cc1O)C(=O)c1c-2n(CCCN2CCOCC2)c(=O)c2cc(OC)c(OC)cc12 | – | – | Active | – | Toxic | Toxic | Non-toxic | – | 2
